As a reminder, the IC50 is the concentration needed to halve the response being measured. The term IC90 denotes the point of the concentration-response curve where the effect stands at 90%. In general, inhibition refers to the percentage by which the read-out fell short of the control. As a reminder, the Ki is the equilibrium dissociation constant of an inhibitor or competing ligand from its target.

The values below come from ChEMBL document CHEMBL3259704, “Second generation steroidal 4-aminoquinolines are potent, dual-target inhibitors of the botulinum neurotoxin serotype A metalloprotease and P. falciparum malaria” (J Med Chem, 2014).

Data set [1] is described as follows: Selectivity index, ratio of IC50 for human HepG2 cells to IC50 for CQ, MFQ-resistant Plasmodium falciparum TM91C235 clone Southeast asian isolate. In kind it is toxicity, cell-based. As to conditions: read-out: Ratio IC50.
The test system of data set [2] is Plasmodium falciparum. The experiment in a line: Antimalarial activity against CQ, MFQ-resistant Plasmodium falciparum TM91C235 clone Southeast asian isolate assessed as inhibition of parasite proliferation by MSF assay. It is filed as functional, organism-based. The gist of the method: (§1)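 SYBR Green I fluorescence (MSF) microtiter drug-sensitivity assay: malarial DNA content is the measure of in vitro parasite proliferation. Resistance index is the IC90 ratio of the resistant strain to D6.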

Data set [3] relates to Plasmodium falciparum. The experiment in a line: Antimalarial activity against CQ, MFQ-susceptible Plasmodium falciparum D6 clone Sierra 1/UNC isolate assessed as inhibition of parasite proliferation by MSF assay. It is filed as functional, organism-based. The gist of the method: as §1
A short description of data set [4]: Selectivity index, ratio of IC50 for human HepG2 cells to IC50 for CQ, MFQ-susceptible Plasmodium falciparum D6 clone Sierra 1/UNC isolate. In kind it is toxicity, cell-based. Particulars: read-out: Ratio IC50.
The test system of data set [5] is HepG2. Put plainly: Cytotoxicity against human HepG2 cells assessed as cell viability after 48 hrs by MTT assay. It is filed as cell-based. As to conditions: HepG2, 48 h.
Data set [6] can be described thus: Selectivity index, ratio of IC50 for human HepG2 cells to IC50 for CQ-resistant, MFQ-susceptible Plasmodium falciparum W2 clone Indochina 1 isolate. It is filed as toxicity, cell-based. As to conditions: read-out: Ratio IC50.
The target in data set [7] is Botulinum neurotoxin type A (Clostridium botulinum, UniProt P0DPI0). Put plainly: Inhibition of Clostridium botulinum recombinant BoNT/A light chain using N-terminal acetylated, C-terminal aminated SNAP-25 (187-203) as substrate by reverse-phase HPLC analysis. In outline: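 Same HPLC LC cleavage assay (pH 7.3 HEPES/Tween, BSA, excess Zn, 37 °C). […] Ki comes from velocity versus substrate at several inhibitor levels, globally fit to a competitive model.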
Sequence of Botulinum neurotoxin type A (P0DPI0 2-448 limits assumed): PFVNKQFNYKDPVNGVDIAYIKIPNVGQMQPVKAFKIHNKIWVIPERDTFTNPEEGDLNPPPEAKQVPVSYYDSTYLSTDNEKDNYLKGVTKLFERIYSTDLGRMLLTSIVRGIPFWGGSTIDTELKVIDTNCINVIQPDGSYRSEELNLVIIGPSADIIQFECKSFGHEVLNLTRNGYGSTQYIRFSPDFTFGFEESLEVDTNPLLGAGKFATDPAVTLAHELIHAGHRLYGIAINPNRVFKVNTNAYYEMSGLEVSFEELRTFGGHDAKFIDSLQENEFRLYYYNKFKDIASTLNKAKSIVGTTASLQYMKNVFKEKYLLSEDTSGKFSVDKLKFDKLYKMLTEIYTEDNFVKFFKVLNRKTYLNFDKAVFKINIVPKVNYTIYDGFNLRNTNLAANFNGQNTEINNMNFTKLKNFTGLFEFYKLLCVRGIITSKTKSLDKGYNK

For data set [8], the system named is Plasmodium falciparum. Put plainly: Resistance index, ratio of IC90 for CQ-resistant, MFQ-susceptible Plasmodium falciparum W2 clone Indochina 1 isolate to IC90 for CQ, MFQ-susceptible Plasmodium falciparum D6 clone Sierra 1/UNC isolate. It is filed as functional. In outline: as §1
For data set [9], the target named is Botulinum neurotoxin type A (Clostridium botulinum) (UniProt P0DPI0). The experiment in a line: Inhibition of Clostridium botulinum recombinant BoNT/A light chain using N-terminal acetylated, C-terminal aminated SNAP-25 (187-203) as substrate at 20 uM by reverse-phase HPLC analysis. The gist of the method: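 Recombinant BoNT/A LC with SNAP-25 187–203 peptide substrate in 40 mM HEPES–0.05% Tween, pH 7.3, with 0.5 mg/mL BSA and 50 μM excess Zn, at 37 °C. Quenched with TFA; reverse-phase HPLC product/substrate peak areas give percent inhibition, run in duplicate.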
Sequence of Botulinum neurotoxin type A (Clostridium botulinum) (P0DPI0 2-448 limits assumed): as above

For data set [10], the system named is Plasmodium falciparum. Put plainly: Antimalarial activity against CQ-resistant, MFQ-susceptible Plasmodium falciparum W2 clone Indochina 1 isolate assessed as inhibition of parasite proliferation by MSF assay. In kind it is functional, organism-based. In outline:
as §1

Data set [11] has as its system Plasmodium falciparum. The experiment in a line: Resistance index, ratio of IC90 for CQ, MFQ-resistant Plasmodium falciparum TM91C235 clone Southeast asian isolate to IC90 for CQ, MFQ-susceptible Plasmodium falciparum D6 clone Sierra 1/UNC isolate. In kind it is functional. In outline: as §1
Data set [12] relates to PBMC. Put plainly: Cytotoxicity against human PBMC assessed as inhibition of cell survival after 72 hrs. It is filed as cell-based. In outline: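 PBMC from heparinized healthy-donor blood (Histopaque) in RPMI-1640 with 10% FCS and PHA stimulation, 200 000 cells/well, with compounds in DMSO, 72 h at 37 °C, 6% CO2.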

On to `CC(=O)O[C@H]1C[C@H]2[C@@H]([C@H](OC(C)=O)C[C@@H]3C[C@H](NS(C)(=O)=O)CC[C@@]32C)[C@@H]2CC[C@H]([C@H](C)CCCNCCNc3ccnc4cc(Cl)ccc34)[C@@]12C`, for which the selectivity ratio in data set [1] came to 222; in data set [4], 301; in [6], 131. Besides, the IC50 in data set [2] came to 26.4 nM; in [3], 19.4 nM; in [5], 5850 nM; in data set [7], 5090 nM; in [10] it was 44.6 nM. The concentration for an effect of 90% (IC90) in [2] was 45.6 nM; in data set [3], 53 nM; in [10], 71.1 nM. Moreover, the Ratio in data set [8] was 1.34; in data set [11], 0.86. In data set [9], the inhibition worked out at 74.4%.
Turning to `CC(=O)O[C@@H]1CC[C@@]2(C)[C@@H](C1)C[C@@H](OC(C)=O)[C@@H]1[C@@H]2C[C@H](OC(C)=O)[C@]2(C)[C@@H]([C@H](C)CCCNCCCNc3ccnc4cc(Cl)ccc34)CC[C@@H]12`, the selectivity ratio was determined as 67 in [1], 101 in data set [4] and 104 in data set [6]. Moreover, the half-inhibitory concentration (IC50) was 14.5 nM in data set [2]; 9.72 nM in [3]; 980 nM in data set [5]; 2280 nM in data set [7]; 9.42 nM in data set [10]. For the same compound, the 90% effect concentration (IC90) was determined as 31.9 nM in data set [2], 13.8 nM in data set [3] and 19 nM in [10]. The Ki in data set [7] amounted to 5670 nM. Besides, the Ratio in [8] came to 1.38; in [11], 2.31. In addition, in [9], the inhibition is 81.4%.
`CC(=O)O[C@H]1C[C@H]2[C@@H]([C@H](OC(C)=O)C[C@@H]3C[C@H](NC(=O)OC(C)(C)C)CC[C@@]32C)[C@@H]2CC[C@H]([C@H](C)CCCN(C)CCNc3ccnc4cc(Cl)ccc34)[C@@]12C`: the selectivity ratio in data set [1] is 144; in data set [4], 264; in data set [6], 293. The 50% inhibitory concentration (IC50) was determined as 16.3 nM in [2]; 8.93 nM in data set [3]; 2360 nM in data set [5]; 6780 nM in data set [7]; 8.05 nM in data set [10]. The IC90 in data set [2] turned out to be 22.6 nM; in [3] it was 10.9 nM; in data set [10] it was 11.7 nM. Also, the figures for the Ratio in [8] and in data set [11] were 1.07 and 2.07, respectively. Further, the inhibition in [9] amounted to 30%.
In the case of `CC(=O)O[C@@H]1CC[C@@]2(C)[C@@H](C1)C[C@@H](OC(C)=O)[C@@H]1[C@@H]2C[C@H](OC(C)=O)[C@]2(C)[C@@H]([C@H](C)CCCN(C)CCNc3ccnc4cc(Cl)ccc34)CC[C@@H]12`, the results for the selectivity ratio in [1], in [4] and in data set [6] were 79, 242 and 98, respectively. The IC50 in data set [2] stood at 23 nM; in data set [3] it was 7.47 nM; in data set [5] it was 1810 nM; in data set [10] it was 18.6 nM. Moreover, the concentration for an effect of 90% (IC90) in data set [2] was determined as 32.9 nM; in data set [3] it was 19.1 nM; in [10] it was 38.6 nM. The Ki in [7] is 34500 nM. Moreover, the figures for the Ratio in data set [8] and in data set [11] were 2.03 and 1.73, respectively. Further, the inhibition in data set [9] is 33.3%.
`CC(=O)O[C@H]1C[C@H]2[C@@H]([C@H](OC(C)=O)C[C@@H]3C[C@H](N)CC[C@@]32C)[C@@H]2CC[C@H]([C@H](C)CCCNCCCNc3ccnc4cc(Cl)ccc34)[C@@]12C`: the selectivity ratio was found to be 43 in data set [1], 75 in [4] and 54 in data set [6]. In addition, the half-maximal inhibitory concentration (IC50) is 243 nM in data set [2]; 138 nM in data set [3]; 10400 nM in data set [5]; 1040 nM in [7]; 195 nM in data set [10]. Moreover, the IC90 in data set [2] stood at 347 nM; in [3] it was 234 nM; in data set [10], 282 nM. In data set [7], the Ki worked out at 3450 nM. Besides, the Ratio in data set [8] was 1.21; in data set [11], 1.49. The inhibition in [9] was found to be 84.8%.
On to `CC(=O)O[C@H]1C[C@H]2[C@@H]([C@H](OC(C)=O)C[C@@H]3C[C@H](N)CC[C@@]32C)[C@@H]2CC[C@H]([C@H](C)CCCN(C)CCCNc3ccnc4cc(Cl)ccc34)[C@@]12C`, for which the figures for the selectivity ratio in data set [1], in [4] and in [6] were 50, 44 and 45, respectively. Further, the concentration for half-maximal inhibition (IC50) in data set [2] was determined as 100 nM; in data set [3], 112 nM; in data set [5], 4970 nM; in data set [7] it was 1130 nM; in [10], 110 nM. The concentration for an effect of 90% (IC90) in [2] worked out at 128 nM; in [3], 150 nM; in [10] it was 153 nM. The Ratio was 1.02 in data set [8] and 0.85 in data set [11]. Further, the inhibition in data set [9] is 81.4%.
Take `CC(=O)O[C@H]1C[C@H]2[C@@H]([C@H](OC(C)=O)C[C@@H]3C[C@H](NC(=O)OC(C)(C)C)CC[C@@]32C)[C@@H]2CC[C@H]([C@H](C)CCCNCCNc3ccnc4cc(Cl)ccc34)[C@@]12C`: the selectivity ratio in [1] was found to be 464; in [4], 531; in [6], 1740. The IC50 in data set [2] was found to be 27.6 nM; in data set [3] it was 24.1 nM; in data set [5], 12800 nM; in [7] it was 4900 nM; in data set [10], 7.34 nM. Moreover, the concentration for an effect of 90% (IC90) in data set [2] came to 51.9 nM; in data set [3], 29.5 nM; in data set [10] it was 12.3 nM. Besides, the Ratio is reported as 0.42 in [8] and 1.76 in data set [11]. Besides, the inhibition in [9] is 67.4%.
Regarding `CC(=O)O[C@H]1C[C@H]2[C@@H]([C@H](OC(C)=O)C[C@@H]3C[C@H](N(C)C)CC[C@@]32C)[C@@H]2CC[C@H]([C@H](C)CCCNCCCNc3ccnc4cc(Cl)ccc34)[C@@]12C`, the selectivity ratio in [1] came to 156; in [4], 137; in [6] it was 382. For the same compound, the IC50 in [12] is 7840 nM; in data set [2], 88.7 nM; in [3] it was 101 nM; in data set [5] it was 13800 nM; in [7], 1340 nM; in [10], 36.1 nM. Also, the concentration for an effect of 90% (IC90) in data set [2] is 165 nM; in data set [3], 139 nM; in data set [10], 81.1 nM. Besides, the Ratio in data set [8] was 0.58; in [11], 1.19. For the same compound, the inhibition in data set [9] was found to be 92.6%.
Take `CC(=O)O[C@@H]1CC[C@@]2(C)[C@@H](C1)C[C@@H](OC(C)=O)[C@@H]1[C@@H]2C[C@H](OC(C)=O)[C@]2(C)[C@@H]([C@H](C)CCCN(C)CCCNc3ccnc4cc(Cl)ccc34)CC[C@@H]12`: the selectivity ratio in data set [1] came out at 71; in data set [4] it was 229; in data set [6], 134. Besides, the half-maximal inhibitory concentration (IC50) in [2] worked out at 22.3 nM; in [3] it was 6.91 nM; in data set [5], 1580 nM; in data set [7], 4480 nM; in data set [10] it was 11.8 nM. In addition, the concentration for an effect of 90% (IC90) in data set [2] came to 47.3 nM; in data set [3], 10.5 nM; in [10] it was 16.9 nM. The Ki in data set [7] is 7690 nM. Also, the Ratio in data set [8] is listed as 1.61; in [11] it was 4.52. Besides, in data set [9], the inhibition is 61.1%.
Regarding `CC(=O)O[C@H]1C[C@H]2[C@@H]([C@H](OC(C)=O)C[C@@H]3C[C@H](N)CC[C@@]32C)[C@@H]2CC[C@H]([C@H](C)CCCN(CCCNc3ccnc4cc(Cl)ccc34)CCC[C@@H](C)[C@H]3CC[C@H]4[C@@H]5[C@H](OC(C)=O)C[C@@H]6C[C@H](N)CC[C@]6(C)[C@H]5C[C@H](OC(C)=O)[C@]34C)[C@@]12C`, the selectivity ratio in data set [1] is 7; in data set [4], 9; in [6], 10. The concentration for half-maximal inhibition (IC50) in data set [2] turned out to be 297 nM; in data set [3], 245 nM; in [5], 2130 nM; in data set [7] it was 630 nM; in data set [10], 218 nM. For the same compound, the IC90 in data set [2] is 313 nM; in data set [3], 321 nM; in [10], 414 nM. The Ratio in data set [8] stood at 1.29; in data set [11], 0.97. Also, the inhibition in data set [9] was determined as 92.8%.
